Measurements: ChEMBL document CHEMBL5329147, “Synthesis of tryptanthrin appended dispiropyrrolidine oxindoles and their antibacterial evaluation” (RSC Med Chem, 2023)
Converted amounts (≈) assume the structure as drawn.

Columns and labels:
Vero = experiment: Cytotoxicity against African green monkey Vero cells assessed as cell viability incubated for 72 hrs by MTT assay; type: toxicity, cell-based; details: chlorocebus sabaeus
Summary of the method: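 MTT assay on Vero cells, ~10^3 cells/well, 37 °C, 5% CO2. Compound was added at 24 h (100-12.5 μg/mL) for 72 h, then MTT for 4 h at 37 °C. Formazan was dissolved in DMSO and read at 540 nm. CC50 was the lowest concentration giving 50% viability loss. Doxorubicin positive control; triplicate.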

Staphylococcus aureus [1] = experiment: Antibacterial activity against methicillin resistant Staphylococcus aureus NRS 194 assessed as bacterial growth inhibition incubated for 18 to 24 hrs by broth microdilution method; type: functional; details: time 18-24 hrs
Summary of the method: (§1)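 CLSI broth microdilution in MHBII; overnight starter cultures (single MHA colony, 37 °C, shaking) adjusted by OD600 to 10^6 CFU/mL. Compounds from DMSO stocks (10 mg/mL), two-fold series 64–0.5 mg/L. Incubation 37 °C, 18-24 h. MIC = lowest concentration with no visible growth. Three independent determinations, each in duplicate.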

Staphylococcus aureus [2] = experiment: Antibacterial activity against vancomycin resistant Staphylococcus aureus […] 4 assessed as bacterial growth inhibition incubated for 18 to 24 hrs by broth microdilution method; type: functional; details: time 18-24 hrs; summary of the method: as §1
Staphylococcus aureus [3] = experiment: Antibacterial activity against methicillin resistant Staphylococcus aureus NRS 186 assessed as bacterial growth inhibition incubated for 18 to 24 hrs by broth microdilution method; type: functional; details: time 18-24 hrs; summary of the method: as §1
Staphylococcus aureus [4] = experiment: Antibacterial activity against methicillin resistant Staphylococcus aureus NRS 191 assessed as bacterial growth inhibition incubated for 18 to 24 hrs by broth microdilution method; type: functional; details: time 18-24 hrs; summary of the method: as §1
Escherichia coli = experiment: Antibacterial activity against Escherichia coli ATCC 25922 assessed as bacterial growth inhibition incubated for 18 to 24 hrs by broth microdilution method; type: functional; details: time 18-24 hrs
Summary of the method: (§2)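 CLSI broth microdilution. Overnight starter cultures (single colony, MHBII, 37 °C, shaking 18–24 h) were diluted by OD600 to 10^6 CFU/mL in MHBII. Two-fold dilutions from […] were made from 10 mg/mL DMSO stocks, then incubated 37 °C for 18-24 h. The MIC was the lowest concentration with no visible growth. Three independent runs, duplicate samples.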

Staphylococcus aureus [5] = experiment: Antibacterial activity against vancomycin resistant Staphylococcus aureus […] 12 assessed as bacterial growth inhibition incubated for 18 to 24 hrs by broth microdilution method; type: functional; details: time 18-24 hrs; summary of the method: as §1
Staphylococcus aureus [6] = experiment: Antibacterial activity against methicillin resistant Staphylococcus aureus NRS 192 assessed as bacterial growth inhibition incubated for 18 to 24 hrs by broth microdilution method; type: functional; details: time 18-24 hrs; summary of the method: as §1
Pseudomonas aeruginosa = experiment: Antibacterial activity against Pseudomonas aeruginosa ATCC 27853 assessed as bacterial growth inhibition incubated for 18 to 24 hrs by broth microdilution method; type: functional; details: time 18-24 hrs; summary of the method: as §2
Staphylococcus aureus [7] = experiment: Antibacterial activity against methicillin resistant Staphylococcus aureus NRS 129 assessed as bacterial growth inhibition incubated for 18 to 24 hrs by broth microdilution method; type: functional; details: time 18-24 hrs; summary of the method: as §1
Staphylococcus aureus [8] = experiment: Antibacterial activity against Staphylococcus aureus ATCC 29213 assessed as bacterial growth inhibition incubated for 18 to 24 hrs by broth microdilution method; type: functional; details: Staphylococcus aureus, ATCC 29213; time 18-24 hrs; read-out: MIC; summary of the method: as §2
Staphylococcus aureus [9] = experiment: Antibacterial activity against methicillin resistant Staphylococcus aureus NRS 198 assessed as bacterial growth inhibition incubated for 18 to 24 hrs by broth microdilution method; type: functional; details: time 18-24 hrs; summary of the method: as §1
Staphylococcus aureus [10] = experiment: Antibacterial activity against methicillin sensitive Staphylococcus aureus ATCC 29213 assessed as bacterial growth inhibition incubated for 18 to 24 hrs by broth microdilution method; type: functional; details: time 18-24 hrs; summary of the method: as §1
Acinetobacter baumannii = experiment: Antibacterial activity against Acinetobacter baumannii BAA-1605 assessed as bacterial growth inhibition incubated for 18 to 24 hrs by broth microdilution method; type: functional; details: time 18-24 hrs; summary of the method: as §2
[11] = Selectivity ratio of CC50 for African green monkey Vero cells to MIC against Staphylococcus aureus ATCC 29213; type: toxicity, cell-based
Staphylococcus aureus [12] = experiment: Antibacterial activity against methicillin resistant Staphylococcus aureus NRS 193 assessed as bacterial growth inhibition incubated for 18 to 24 hrs by broth microdilution method; type: functional; details: time 18-24 hrs; summary of the method: as §1
Staphylococcus aureus [13] = experiment: Antibacterial activity against methicillin resistant Staphylococcus aureus NRS 119 assessed as bacterial growth inhibition incubated for 18 to 24 hrs by broth microdilution method; type: functional; details: time 18-24 hrs; summary of the method: as §1
Klebsiella pneumoniae = experiment: Antibacterial activity against Klebsiella pneumoniae BAA 1705 assessed as bacterial growth inhibition incubated for 18 to 24 hrs by broth microdilution method; type: functional; details: time 18-24 hrs; summary of the method: as §2
Staphylococcus aureus [14] = experiment: Synergistic antibacterial activity against Staphylococcus aureus ATCC 29213 assessed as fractional inhibitory concentration index incubated for 24 hrs in the presence of gentamycin by checkerboard assay; type: functional
Summary of the method: (§3)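 Checkerboard in 96-well plates. The test agent was diluted two-fold along one axis and the partner antibiotic two-fold along the other, with ~10^5 CFU/mL inoculum, 37 °C for 24 h. ΣFIC = FIC A + FIC B, each FIC being the MIC in combination divided by the MIC alone.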

Staphylococcus aureus [15] = experiment: Synergistic antibacterial activity against Staphylococcus aureus ATCC 29213 assessed as bacterial growth inhibition incubated for 24 hrs in presence of levofloxacin by checkerboard assay; type: functional
Summary of the method: (§4)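 Checkerboard in 96-well plates: two-fold serial dilutions, one agent along abscissa, partner antibiotic along ordinate. Wells received ~10⁵ CFU/mL S. aureus ATCC 29213 in MHBII. Incubation 37 °C, 24 h. ΣFIC = FIC A + FIC B, each FIC being combination MIC divided by MIC alone.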

Staphylococcus aureus [16] = experiment: Synergistic antibacterial activity against Staphylococcus aureus ATCC 29213 assessed as fractional inhibitory concentration index incubated for 24 hrs in the presence of levofloxacin by checkerboard assay; type: functional; summary of the method: as §3
Staphylococcus aureus [17] = experiment: Synergistic antibacterial activity against Staphylococcus aureus ATCC 29213 assessed as bacterial growth inhibition incubated for 24 hrs in presence of rifampicin by checkerboard assay; type: functional; summary of the method: as §4
Staphylococcus aureus [18] = experiment: Synergistic antibacterial activity against Staphylococcus aureus ATCC 29213 assessed as fractional inhibitory concentration index incubated for 24 hrs in the presence of minocycline by checkerboard assay; type: functional; summary of the method: as §3
Staphylococcus aureus [19] = experiment: Bactericidal activity against Staphylococcus aureus ATCC 29213 assessed as reduction in bacterial load at 10 times of MIC incubated for 24 hrs by time kill analysis; type: functional
Summary of the method: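 Time-kill assay. ~10^6 CFU/mL in MHBII was exposed to 1X and 10X MIC, 37 °C with shaking for 24 h. Samples were taken at 0, 1, 6 and 24 h, serially diluted in PBS, plated on MHA and incubated 37 °C 18–20 h. Colonies were counted as CFU/mL survivors. Three repeats in duplicate; mean plotted.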

Staphylococcus aureus [20] = experiment: Synergistic antibacterial activity against Staphylococcus aureus ATCC 29213 assessed as fractional inhibitory concentration index incubated for 24 hrs in the presence of rifampicin by checkerboard assay; type: functional; summary of the method: as §3
Staphylococcus aureus [21] = experiment: Synergistic antibacterial activity against Staphylococcus aureus ATCC 29213 assessed as bacterial growth inhibition incubated for 24 hrs in presence of meropenem by checkerboard assay; type: functional; summary of the method: as §4
Staphylococcus aureus [22] = experiment: Synergistic antibacterial activity against Staphylococcus aureus ATCC 29213 assessed as bacterial growth inhibition incubated for 24 hrs in presence of ceftazidime by checkerboard assay; type: functional; summary of the method: as §4
Staphylococcus aureus [23] = experiment: Synergistic antibacterial activity against Staphylococcus aureus ATCC 29213 assessed as fractional inhibitory concentration index incubated for 24 hrs in the presence of ceftazidime by checkerboard assay; type: functional; summary of the method: as §3
Staphylococcus aureus [24] = experiment: Synergistic antibacterial activity against Staphylococcus aureus ATCC 29213 assessed as fractional inhibitory concentration index incubated for 24 hrs in the presence of meropenem by checkerboard assay; type: functional; summary of the method: as §3
Staphylococcus aureus [25] = experiment: Synergistic antibacterial activity against Staphylococcus aureus ATCC 29213 assessed as bacterial growth inhibition incubated for 24 hrs in presence of gentamycin by checkerboard assay; type: functional; summary of the method: as §4
Staphylococcus aureus [26] = experiment: Synergistic antibacterial activity against Staphylococcus aureus ATCC 29213 assessed as bacterial growth inhibition incubated for 24 hrs in presence of vancomycin by checkerboard assay; type: functional; summary of the method: as §4
Staphylococcus aureus [27] = experiment: Synergistic antibacterial activity against Staphylococcus aureus ATCC 29213 assessed as bacterial growth inhibition incubated for 24 hrs in presence of daptomycin by checkerboard assay; type: functional; summary of the method: as §4
Staphylococcus aureus [28] = experiment: Synergistic antibacterial activity against Staphylococcus aureus ATCC 29213 assessed as bacterial growth inhibition incubated for 24 hrs in presence of minocycline by checkerboard assay; type: functional; summary of the method: as §4
Staphylococcus aureus [29] = experiment: Synergistic antibacterial activity against Staphylococcus aureus ATCC 29213 assessed as bacterial growth inhibition incubated for 24 hrs in presence of linezolid by checkerboard assay; type: functional; summary of the method: as §4
Staphylococcus aureus [30] = experiment: Synergistic antibacterial activity against Staphylococcus aureus ATCC 29213 assessed as fractional inhibitory concentration index incubated for 24 hrs in the presence of daptomycin by checkerboard assay; type: functional; summary of the method: as §3
Staphylococcus aureus [31] = experiment: Synergistic antibacterial activity against Staphylococcus aureus ATCC 29213 assessed as fractional inhibitory concentration index incubated for 24 hrs in the presence of linezolid by checkerboard assay; type: functional; summary of the method: as §3
Staphylococcus aureus [32] = experiment: Synergistic antibacterial activity against Staphylococcus aureus ATCC 29213 assessed as fractional inhibitory concentration index incubated for 24 hrs in the presence of vancomycin by checkerboard assay; type: functional; summary of the method: as §3

Row | SMILES | Activity (Vero) | MIC (Staphylococcus aureus [1]) [µg/mL] | MIC (Staphylococcus aureus [2]) [µg/mL] | MIC (Staphylococcus aureus [3]) [µg/mL] | MIC (Staphylococcus aureus [4]) [µg/mL] | MIC (Escherichia coli) [µg/mL] | MIC (Staphylococcus aureus [5]) [µg/mL] | MIC (Staphylococcus aureus [6]) [µg/mL] | MIC (Pseudomonas aeruginosa) [µg/mL] | MIC (Staphylococcus aureus [7]) [µg/mL] | MIC (Staphylococcus aureus [8]) [µg/mL] | MIC (Staphylococcus aureus [9]) [µg/mL] | MIC (Staphylococcus aureus [10]) [µg/mL] | MIC (Acinetobacter baumannii) [µg/mL] | selectivity ratio [11] | MIC (Staphylococcus aureus [12]) [µg/mL] | MIC (Staphylococcus aureus [13]) [µg/mL] | MIC (Klebsiella pneumoniae) [µg/mL] | other results
1 | CCN1C(=O)[C@@]2(CN(C)C3(c4cc(Cl)ccc4-n4c3nc3ccccc3c4=O)C2(C#N)C#N)c2ccccc21 (stereo partly specified) | Non-Toxic | 0.5 (≈ 0.938 µM) | 0.25 (≈ 0.469 µM) | 0.125 (≈ 0.235 µM) | 0.063 (≈ 0.118 µM) | > 64 | 0.25 (≈ 0.469 µM) | 0.25 (≈ 0.469 µM) | > 64 | 0.25 (≈ 0.469 µM) | 0.125 (≈ 0.235 µM) | 0.25 (≈ 0.469 µM) | 0.25 (≈ 0.469 µM) | > 64 | > 80 | 0.25 (≈ 0.469 µM) | 0.125 (≈ 0.235 µM) | > 64 | 
2 | CCN1C(=O)[C@@]2(CN(C)C3(c4cc(Br)ccc4-n4c3nc3ccccc3c4=O)C2(C#N)C#N)c2ccccc21 (stereo partly specified) | Non-Toxic | 0.5 (≈ 0.866 µM) | 0.5 (≈ 0.866 µM) | 0.25 (≈ 0.433 µM) | 0.063 (≈ 0.109 µM) | > 64 | 0.25 (≈ 0.433 µM) | 0.125 (≈ 0.216 µM) | > 64 | 0.125 (≈ 0.216 µM) | 0.125 (≈ 0.216 µM) | 0.125 (≈ 0.216 µM) | 0.125 (≈ 0.216 µM) | > 64 | 40 | 0.25 (≈ 0.433 µM) | 0.125 (≈ 0.216 µM) | > 64 | FIC (Staphylococcus aureus [14]): 2; MIC (Staphylococcus aureus [15]): 0.25 µg/mL; FIC (Staphylococcus aureus [16]): 2; MIC (Staphylococcus aureus [17]): 0.25 µg/mL; FIC (Staphylococcus aureus [18]): 2; Activity (Staphylococcus aureus [19]): Dose-Dependent Effect; Activity (Staphylococcus aureus [19]; record 2): ~2.7 log10CFU/ml; FIC (Staphylococcus aureus [20]): 2; MIC (Staphylococcus aureus [21]): 0.25 µg/mL; MIC (Staphylococcus aureus [22]): 0.25 µg/mL; FIC (Staphylococcus aureus [23]): 2; FIC (Staphylococcus aureus [24]): 2; MIC (Staphylococcus aureus [25]): 0.25 µg/mL; MIC (Staphylococcus aureus [26]): 0.25 µg/mL; MIC (Staphylococcus aureus [27]): 0.25 µg/mL; MIC (Staphylococcus aureus [28]): 0.25 µg/mL; MIC (Staphylococcus aureus [29]): 0.25 µg/mL; FIC (Staphylococcus aureus [30]): 2; FIC (Staphylococcus aureus [31]): 2; FIC (Staphylococcus aureus [32]): 2
